From ChEMBL document CHEMBL1153736, “Application of ring-closing metathesis macrocyclization to the development of Tsg101-binding antagonists” (Bioorg Med Chem Lett, 2010) come the findings set out here.

Numbered stars: 1 amine (or outer) side, 2 acyl side, 3 side chain; on linkers, the order of the positions; unused ones are H or OH. Bridge positions count the residues as written; N and C are the ends. Square brackets hold non-standard residues; d marks the D form. Peptide text beside a SMILES is read from it. * marks the point of attachment. Fluorescein(5-NHCS) = O=C1OC2(c3ccc(O)cc3Oc3cc(O)ccc32)c2cc(NC(=S)*)ccc21; Gly(N-but-3-enyl) = O=C(CN(CCC=[*:3])[*:1])[*:2]; X3 = O=C(CN(CCCCCCC=[*:3])[*:1])[*:2]; N(7-octenyl)Gly = C=CCCCCCCNCC(=O)O; X1 = O=C(CN(CCCC=[*:3])[*:1])[*:2]; X2 = O=C(CN(CC=[*:3])[*:1])[*:2]; Ava = NCCCCC(=O)O

The target in the first data set is T1, Tumor susceptibility gene 101 protein (Homo sapiens, UniProt Q99816).
T1 sequence (Q99816 whole entry): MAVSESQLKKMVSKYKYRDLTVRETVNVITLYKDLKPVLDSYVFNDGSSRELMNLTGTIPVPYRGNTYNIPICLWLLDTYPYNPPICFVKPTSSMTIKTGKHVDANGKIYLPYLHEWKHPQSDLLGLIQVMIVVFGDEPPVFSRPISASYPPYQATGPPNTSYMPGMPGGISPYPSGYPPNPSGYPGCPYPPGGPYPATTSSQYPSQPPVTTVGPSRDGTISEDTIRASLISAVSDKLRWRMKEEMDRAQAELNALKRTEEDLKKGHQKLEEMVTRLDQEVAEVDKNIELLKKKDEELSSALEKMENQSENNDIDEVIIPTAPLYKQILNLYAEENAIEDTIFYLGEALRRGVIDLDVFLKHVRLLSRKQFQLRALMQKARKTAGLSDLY
The data set can be described thus: Binding affinity to ubiquitin E2 variant domain of human Tsg101 by fluorescent anisotropy.
Details: not given
A word on the Kd: it is a measure of binding affinity in units of concentration. A high value points to a looser complex. For `C[C@@H]1NC(=O)[C@H]([C@@H](C)O)NC(=O)[C@@H]2CCCN2C(=O)[C@H](CCC(=O)O)NC(=O)CN(C(=O)CCCCNC(=S)Nc2ccc3c(c2)C2(OC3=O)c3ccc(O)cc3Oc3cc(O)ccc32)CCC/C=C\CN(CC(N)=O)C(=O)[C@H](CCC(=O)O)NC(=O)[C@@H]2CCCN2C(=O)[C@@H]2CCCN2C1=O`, the Kd was greater than 500 µM.

Compound `C[C@@H]1NC(=O)[C@H]([C@@H](C)O)NC(=O)[C@@H]2CCCN2C(=O)[C@H](CCC(=O)O)NC(=O)CN(C(=O)CCCCNC(=S)Nc2ccc3c(c2)C2(OC3=O)c3ccc(O)cc3Oc3cc(O)ccc32)CCCCC/C=C\CN(CC(N)=O)C(=O)[C@H](CCC(=O)O)NC(=O)[C@@H]2CCCN2C(=O)[C@@H]2CCCN2C1=O` had a Kd greater than 500 µM.

Consider `C[C@@H]1NC(=O)[C@H]([C@@H](C)O)NC(=O)[C@@H]2CCCN2C(=O)CN(C(=O)[C@@H]2CCCN2C(=O)CCCCNC(=S)Nc2ccc3c(c2)C2(OC3=O)c3ccc(O)cc3Oc3cc(O)ccc32)CCCCC=CCN(CC(N)=O)C(=O)[C@H](CCC(=O)O)NC(=O)[C@@H]2CCCN2C(=O)[C@@H]2CCCN2C1=O`, for which the Kd was found to be 108 µM.

With `C[C@@H]1NC(=O)[C@H]([C@@H](C)O)NC(=O)[C@@H]2CCCN2C(=O)[C@H](CCC(=O)O)NC(=O)CN(C(=O)CCCCNC(=S)Nc2ccc3c(c2)C2(OC3=O)c3ccc(O)cc3Oc3cc(O)ccc32)CCC=CCN(CC(N)=O)C(=O)[C@H](CCC(=O)O)NC(=O)[C@@H]2CCCN2C(=O)[C@@H]2CCCN2C1=O`, the Kd is greater than 500 µM.

As to `C[C@@H]1NC(=O)[C@H]([C@@H](C)O)NC(=O)[C@@H]2CCCN2C(=O)[C@H](CCC(=O)O)NC(=O)CN(C(=O)CCCCNC(=S)Nc2ccc3c(c2)C2(OC3=O)c3ccc(O)cc3Oc3cc(O)ccc32)CCCC/C=C\CN(CC(N)=O)C(=O)[C@H](CCC(=O)O)NC(=O)[C@@H]2CCCN2C(=O)[C@@H]2CCCN2C1=O`, the Kd was greater than 500 µM.

In the case of `C[C@@H]1NC(=O)[C@H]([C@@H](C)O)NC(=O)[C@@H]2CCCN2C(=O)[C@H](CCC(=O)O)NC(=O)CN(C(=O)CCCCNC(=S)Nc2ccc3c(c2)C2(OC3=O)c3ccc(O)cc3Oc3cc(O)ccc32)CCC/C=C\CCCCCCN(CC(N)=O)C(=O)[C@H](CCC(=O)O)NC(=O)[C@@H]2CCCN2C(=O)[C@@H]2CCCN2C1=O`, the Kd was determined as 106 µM.

On to `C[C@@H]1NC(=O)[C@H]([C@@H](C)O)NC(=O)[C@@H]2CCCN2C(=O)CN(C(=O)[C@@H]2CCCN2C(=O)CCCCNC(=S)Nc2ccc3c(c2)C2(OC3=O)c3ccc(O)cc3Oc3cc(O)ccc32)CC/C=C\CN(CC(=O)N[C@@H](CCC(=O)O)C(N)=O)C(=O)[C@@H]2CCCN2C(=O)[C@@H]2CCCN2C1=O` ({Fluorescein(5-NHCS)-Ava}-P[Gly(N-but-3-enyl)]PTAPP[X2]E-NH2; staple (Z) 2-8), for which the Kd came to 171 µM. This Kd lies about 1.6-fold higher than the previous one.

With `C[C@@H]1NC(=O)[C@H]([C@@H](C)O)NC(=O)[C@@H]2CCCN2C(=O)CN(C(=O)[C@@H]2CCCN2C(=O)CCCCNC(=S)Nc2ccc3c(c2)C2(OC3=O)c3ccc(O)cc3Oc3cc(O)ccc32)CCCC=CCN(CC(=O)N[C@@H](CCC(=O)O)C(N)=O)C(=O)[C@@H]2CCCN2C(=O)[C@@H]2CCCN2C1=O` ({Fluorescein(5-NHCS)-Ava}-P[X1]PTAPP[X2]E-NH2; staple 2-8), the Kd is greater than 500 µM.

As for `C[C@@H]1NC(=O)[C@H]([C@@H](C)O)NC(=O)[C@@H]2CCCN2C(=O)CN(C(=O)[C@@H]2CCCN2C(=O)CCCCNC(=S)Nc2ccc3c(c2)C2(OC3=O)c3ccc(O)cc3Oc3cc(O)ccc32)C/C=C\CN(CC(=O)N[C@@H](CCC(=O)O)C(N)=O)C(=O)[C@@H]2CCCN2C(=O)[C@@H]2CCCN2C1=O` ({Fluorescein(5-NHCS)-Ava}-P[X2]PTAPP[X2]E-NH2; staple (Z) 2-8), the Kd was found to be 218 µM.

A further data set relates to HeLa. In words: Cellular uptake in human HeLa cells assessed as fluorescence intensity by FACS analysis relative to control. The class given is ADME, cell-based. The conditions noted are these: in the assay text read “fluorescence microscopy” for “FACS analysis”. The procedure, abridged: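 Uptake of FITC-tagged peptide-peptoid hybrids was measured by fluorescence microscopy. The value is the average fluorescence intensity of treated cells, quantified from at least 20 cells taken from 4–6 fields, each field holding about 5 cells.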
(In flow cytometry, cells or beads pass a laser one at a time.)
For `C[C@@H]1NC(=O)[C@H]([C@@H](C)O)NC(=O)[C@@H]2CCCN2C(=O)[C@H](CCC(=O)O)NC(=O)CN(C(=O)CCCCNC(=S)Nc2ccc3c(c2)C2(OC3=O)c3ccc(O)cc3Oc3cc(O)ccc32)CCCCCC/C=C\CCCCCCN(CC(N)=O)C(=O)[C@H](CCC(=O)O)NC(=O)[C@@H]2CCCN2C(=O)[C@@H]2CCCN2C1=O`, the Drug uptake turned out to be 328%.

For the compound `C[C@@H]1NC(=O)[C@H]([C@@H](C)O)NC(=O)[C@@H]2CCCN2C(=O)CN(C(=O)[C@@H]2CCCN2C(=O)CCCCNC(=S)Nc2ccc3c(c2)C2(OC3=O)c3ccc(O)cc3Oc3cc(O)ccc32)CC/C=C\CCCCCCN(CC(N)=O)C(=O)[C@H](CCC(=O)O)NC(=O)[C@@H]2CCCN2C(=O)[C@@H]2CCCN2C1=O`, the Drug uptake is 77%.

As to `C[C@@H]1NC(=O)[C@H]([C@@H](C)O)NC(=O)[C@@H]2CCCN2C(=O)CN(C(=O)[C@@H]2CCCN2C(=O)CCCCNC(=S)Nc2ccc3c(c2)C2(OC3=O)c3ccc(O)cc3Oc3cc(O)ccc32)CCCCCC/C=C\CCCCCCN(CC(N)=O)C(=O)[C@H](CCC(=O)O)NC(=O)[C@@H]2CCCN2C(=O)[C@@H]2CCCN2C1=O`, the Drug uptake is reported as 199%.

As for `C=CCN(CC(N)=O)C(=O)[C@H](CCC(=O)O)NC(=O)[C@@H]1CCCN1C(=O)[C@@H]1CCCN1C(=O)[C@H](C)NC(=O)[C@@H](NC(=O)[C@@H]1CCCN1C(=O)CN(CC=C)C(=O)[C@@H]1CCCN1C(=O)CCCCNC(=S)Nc1ccc2c(c1)C1(OC2=O)c2ccc(O)cc2Oc2cc(O)ccc21)[C@@H](C)O`, the Drug uptake was 98%.

Take `C[C@@H]1NC(=O)[C@H]([C@@H](C)O)NC(=O)[C@@H]2CCCN2C(=O)[C@H](CCC(=O)O)NC(=O)CN(C(=O)CCCCNC(=S)Nc2ccc3c(c2)C2(OC3=O)c3ccc(O)cc3Oc3cc(O)ccc32)CC/C=C\CCCCCCN(CC(N)=O)C(=O)[C@H](CCC(=O)O)NC(=O)[C@@H]2CCCN2C(=O)[C@@H]2CCCN2C1=O`: the Drug uptake was determined as 100%.

Regarding `C=CCCCCCCN(CC(=O)N[C@@H](CCC(=O)O)C(=O)N1CCC[C@H]1C(=O)N[C@H](C(=O)N[C@@H](C)C(=O)N1CCC[C@H]1C(=O)N1CCC[C@H]1C(=O)N[C@@H](CCC(=O)O)C(=O)N(CCCCCCC=C)CC(N)=O)[C@@H](C)O)C(=O)CCCCNC(=S)Nc1ccc2c(c1)C1(OC2=O)c2ccc(O)cc2Oc2cc(O)ccc21`, the Drug uptake worked out at 35%.

In the case of `C=CCCCCCCN(CC(N)=O)C(=O)[C@H](CCC(=O)O)NC(=O)[C@@H]1CCCN1C(=O)[C@@H]1CCCN1C(=O)[C@H](C)NC(=O)[C@@H](NC(=O)[C@@H]1CCCN1C(=O)CN(CCCCCCC=C)C(=O)[C@@H]1CCCN1C(=O)CCCCNC(=S)Nc1ccc2c(c1)C1(OC2=O)c2ccc(O)cc2Oc2cc(O)ccc21)[C@@H](C)O`, the Drug uptake came to 42%.

On to `C=CCN(CC(=O)N[C@@H](CCC(=O)O)C(=O)N1CCC[C@H]1C(=O)N[C@H](C(=O)N[C@@H](C)C(=O)N1CCC[C@H]1C(=O)N1CCC[C@H]1C(=O)N[C@@H](CCC(=O)O)C(=O)N(CC=C)CC(N)=O)[C@@H](C)O)C(=O)CCCCNC(=S)Nc1ccc2c(c1)C1(OC2=O)c2ccc(O)cc2Oc2cc(O)ccc21` (stereo in doubt; 1'-(1,1)), for which the Drug uptake worked out at 74%.

Turning to `C[C@@H]1NC(=O)[C@H]([C@@H](C)O)NC(=O)[C@@H]2CCCN2C(=O)CN(C(=O)[C@@H]2CCCN2C(=O)CCCCNC(=S)Nc2ccc3c(c2)C2(OC3=O)c3ccc(O)cc3Oc3cc(O)ccc32)CC/C=C/CCCCCCN(CC(=O)N[C@@H](CCC(=O)O)C(N)=O)C(=O)[C@@H]2CCCN2C(=O)[C@@H]2CCCN2C1=O` ({Fluorescein(5-NHCS)-Ava}-P[Gly(N-but-3-enyl)]PTAPP[X3]E-NH2; staple (E) 2-8), the Drug uptake came to 76%.

Regarding `C=CCCCCCCN(CC(=O)N1CCC[C@H]1C(=O)N[C@H](C(=O)N[C@@H](C)C(=O)N1CCC[C@H]1C(=O)N1CCC[C@H]1C(=O)N(CCCCCCC=C)CC(=O)N[C@@H](CCC(=O)O)C(N)=O)[C@@H](C)O)C(=O)[C@@H]1CCCN1C(=O)CCCCNC(=S)Nc1ccc2c(c1)C1(OC2=O)c2ccc(O)cc2Oc2cc(O)ccc21` ({Fluorescein(5-NHCS)-Ava}-P[N(7-octenyl)Gly]PTAPP[N(7-octenyl)Gly]E-NH2), the Drug uptake is 45%.

Consider `C[C@@H]1NC(=O)[C@H]([C@@H](C)O)NC(=O)[C@@H]2CCCN2C(=O)CN(C(=O)[C@@H]2CCCN2C(=O)CCCCNC(=S)Nc2ccc3c(c2)C2(OC3=O)c3ccc(O)cc3Oc3cc(O)ccc32)CCCCCC/C=C\CCCCCCN(CC(=O)N[C@@H](CCC(=O)O)C(N)=O)C(=O)[C@@H]2CCCN2C(=O)[C@@H]2CCCN2C1=O` ({Fluorescein(5-NHCS)-Ava}-P[X3]PTAPP[X3]E-NH2; staple (Z) 2-8), for which the Drug uptake was 200%.

On to `C[C@@H]1NC(=O)[C@H]([C@@H](C)O)NC(=O)[C@@H]2CCCN2C(=O)[C@H](CCC(=O)O)NC(=O)CN(C(=O)CCCCNC(=S)Nc2ccc3c(c2)C2(OC3=O)c3ccc(O)cc3Oc3cc(O)ccc32)CC/C=C/CCCCCCN(CC(=O)N[C@@H](CCC(=O)O)C(N)=O)C(=O)[C@@H]2CCCN2C(=O)[C@@H]2CCCN2C1=O` ({Fluorescein(5-NHCS)-Ava}-[Gly(N-but-3-enyl)]EPTAPP[X3]E-NH2; staple (E) 1-8), for which the Drug uptake worked out at 100%.

For the compound `C=CCCCCCCN(CC(=O)N[C@@H](CCC(=O)O)C(=O)N1CCC[C@H]1C(=O)N[C@H](C(=O)N[C@@H](C)C(=O)N1CCC[C@H]1C(=O)N1CCC[C@H]1C(=O)N(CCCCCCC=C)CC(=O)N[C@@H](CCC(=O)O)C(N)=O)[C@@H](C)O)C(=O)CCCCNC(=S)Nc1ccc2c(c1)C1(OC2=O)c2ccc(O)cc2Oc2cc(O)ccc21` ({Fluorescein(5-NHCS)-Ava}-[N(7-octenyl)Gly]EPTAPP[N(7-octenyl)Gly]E-NH2), the Drug uptake is recorded as 40%.

For the compound H-PEPTAPPEE-OH, the Drug uptake is 74%.
